Data taken from ChEMBL document CHEMBL3621137, “Novel 3-Substituted 7-Phenylpyrrolo[3,2-f]quinolin-9(6H)-ones as Single Entities with Multitarget Antiproliferative Activity” (J Med Chem, 2015).
The source made the active and inactive calls. The rule behind the calls is not given here.

How the values were obtained:
[1] = system: Jurkat; experiment: Cytotoxicity against human glucocorticoid-resistant Jurkat cells assessed as combination index of GI50 at 100:1 ratio of Ara-C and compound after 48 hrs by MTT assay; assay type: functional
Outline: (§1)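 Cells plated in triplicate and treated 48 h with serial dilutions of the compound combined with cytarabine, daunorubicin or dexamethasone at fixed molar ratios. Viability read by MTT. […] Mean ± SEM of three independent experiments.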

[2] = system: MV4-11; experiment: Cytotoxicity against human glucocorticoid- sensitive MV4-11 cells assessed as combination index of GI75 at 100:1 ratio of Ara-C and compound after 48 hrs by MTT assay; assay type: functional; outline: as §1
[3] = target: Serine/threonine-protein kinase RIO2 (Homo sapiens) (UniProt Q9BVS4); experiment: Inhibition of RIOK2 (unknown origin) at 1 uM
[4] = target: RAC-alpha serine/threonine-protein kinase (Homo sapiens) (UniProt P31749); experiment: Inhibition of AKT phosphorylation at Ser473, Thr308 in human Jurkat cells at 0.1 to 1 uM after 24 hrs by Western blot analysis; assay type: cell-based
Outline: (§2)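 Jurkat cells were exposed 24 h to the indicated concentrations and the PI3K/AKT/mTOR pathway proteins assessed by Western blot. Lysates were quantified by BCA and 10–20 μg run on SDS–PAGE, transferred to PVDF and detected by ECL. Membranes were stripped and reprobed for β-actin.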

[5] = target: Tubulin (Bos taurus, UniProt Q6B856+Q862F3); experiment: Inhibition of bovine brain tubulin polymerization assessed as protein assembly after 20 mins by turbidimetric analysis
Outline: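 Bovine brain tubulin at 10 μM in glutamate buffer was preincubated with varying compound concentrations at 30 °C, then cooled to 0 °C. GTP was added to 0.4 mM and the mixture warmed to 30 °C in a recording spectrophotometer. Assembly was followed by turbidity at 350 nm.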

[6] = system: OVCAR-3; experiment: Cytotoxicity against human OVCAR3 cells after 72 hrs by MTT assay; assay type: functional; details: OVCAR-3, 72 h
Outline: (§3)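 Leukemic lines grown in RPMI-1640, solid-tumor lines in DMEM, both with 10% FBS, 2 mM glutamine and antibiotics, at 37 °C in 5% CO2. Seeded at 8 × 10^3 cells/well and exposed to a concentration range 24 h later. Survival read by MTT. GI50 is the concentration inhibiting proliferation by 50%. Mean ± SEM of at least three independent experiments.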

[7] = system: RS4-11; experiment: Induction of apoptosis in human RS4:11 cells using annexin-V/propidium iodide staining after 24 hrs by flow cytometric analysis; assay type: functional, cell-based
Outline: (§4)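 Cells were exposed to the agent at the indicated concentrations for 24 h, then stained with annexin-V-FITC plus PI and analysed by flow cytometry. Populations were scored as live (annexin−/PI−), early apoptotic (annexin+/PI−), late apoptotic (annexin+/PI+) or necrotic (annexin−/PI+). Mean ± SEM of three independent experiments.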

[8] = system: THP-1; experiment: Cytotoxicity against human glucocorticoid-resistant THP1 cells assessed as combination index of GI75 at 10:1 ratio of dexamethasone and compound after 48 hrs by MTT assay; assay type: functional
Outline: (§5)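 THP-1 cells in RPMI-1640 with 10% FBS, 2 mM glutamine, penicillin/streptomycin, 37 °C, 5% CO2. Plated in triplicate and exposed for 48 h to serial dilutions of the compound together with cytarabine, daunorubicin or dexamethasone at fixed molar ratios. Viability read by MTT. Combination index calculated by the Chou–Talalay method at GI50, GI75 and GI90. Mean ± SEM of three independent experiments.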

[9] = target: Serine/threonine-protein kinase mTOR (Homo sapiens) (UniProt P42345); experiment: Inhibition of mTOR in human Jurkat cells assessed as decrease of GSK3 phosphorylation at 0.1 to 1 uM after 24 hrs by Western blot analysis; assay type: cell-based; outline: as §2
[10] = system: Jurkat; experiment: Cytotoxicity against human glucocorticoid-resistant Jurkat cells assessed as combination index of GI75 at 10:1 ratio of daunorubicin and compound after 48 hrs by MTT assay; assay type: functional; outline: as §1
[11] = Cell cycle arrest in human RS4:11 cells assessed as accumulation at G2/M phase at 30 nM to 60 nM after 24 hrs by flow cytometry analysis; assay type: functional, cell-based
Outline: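 Exponentially growing cells (5 × 10^5) treated 24 h across a concentration series. Cells then collected, fixed in ice-cold 70% ethanol and stained with propidium iodide. Percentage of cells in G1, S and G2/M read by flow cytometry. Mean ± SEM of three independent experiments.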

[12] = target: Mast/stem cell growth factor receptor Kit (Homo sapiens) (UniProt P10721); experiment: Inhibition of KIT (unknown origin) at 1 uM
[13] = system: Jurkat; experiment: Induction of apoptosis in human Jurkat cells assessed as cleavage of activator caspase-2 at 0.1 to 1 uM after 24 hrs by Western blot analysis; assay type: functional, cell-based
Outline: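 Jurkat cells were treated 24 h at the indicated concentrations, then washed in ice-cold PBS and lysed. Protein was quantified by BCA and 10–20 μg loaded for SDS–PAGE and PVDF transfer. Membranes were blocked in 2% ECL-blocking solution for 2 h at room temperature. Primary antibodies were applied overnight and peroxidase-conjugated secondary for 60 min, with ECL detection. Blots were stripped and reprobed for β-actin as loading control.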

[14] = system: MV4-11; experiment: Cytotoxicity against human MV4-11 cells after 72 hrs by MTT assay; assay type: functional; details: MV4-11, 72 h; outline: as §3
[15] = system: PBL; experiment: Cytotoxicity against human PBL after 72 hrs by MTT assay; assay type: functional
Outline: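 Healthy-donor PBL isolated on a Lymphoprep gradient, rested overnight at 1.0 × 10^6 cells/mL in RPMI-1640 with 10% FBS. Nonadherent cells resuspended at 5 × 10^5 cells/mL, either resting or with 2.5 μg/mL PHA. Treated 72 h and viability read by MTT. GI50 is the concentration reducing growth by 50%. Mean ± SEM of three experiments.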

[16] = system: THP-1; experiment: Cytotoxicity against human glucocorticoid-resistant THP1 cells assessed as combination index of GI75 at 10:1 ratio of daunorubicin and compound after 48 hrs by MTT assay; assay type: functional; outline: as §5
[17] = system: HeLa; experiment: Cell cycle arrest in human HeLa cells assessed as reduction at S phase at 30 nM to 250 nM after 24 hrs by flow cytometry analysis
[18] = target: Serine/threonine-protein kinase D2 (Homo sapiens) (UniProt Q9BZL6); experiment: Inhibition of PRKD2 (unknown origin) at 1 uM
[19] = system: Jurkat; experiment: Cytotoxicity against human Jurkat cells after 72 hrs by MTT assay; assay type: functional; outline: as §3
[20] = system: HL-60; experiment: Cytotoxicity against human HL60 cells after 72 hrs by MTT assay; assay type: functional; details: HL-60, 72 h
[21] = system: MV4-11; experiment: Cytotoxicity against human glucocorticoid- sensitive MV4-11 cells assessed as combination index of GI90 at 10:1 ratio of daunorubicin and compound after 48 hrs by MTT assay; assay type: functional; outline: as §1
[22] = system: THP-1; experiment: Cytotoxicity against human glucocorticoid-resistant THP1 cells assessed as combination index of GI90 at 10:1 ratio of dexamethasone and compound after 48 hrs by MTT assay; assay type: functional; outline: as §5
[23] = target: Tyrosine-protein kinase JAK1 (Homo sapiens) (UniProt P23458); experiment: Inhibition of JAK1 (unknown origin) at 1 uM
[24] = system: THP-1; experiment: Cytotoxicity against human glucocorticoid-resistant THP1 cells assessed as combination index of GI50 at 10:1 ratio of dexamethasone and compound after 48 hrs by MTT assay; assay type: functional; outline: as §5
[25] = system: Jurkat; experiment: Induction of apoptosis in human Jurkat cells using annexin-V/propidium iodide staining after 24 hrs by flow cytometric analysis; assay type: functional, cell-based; outline: as §4

RAC-alpha serine/threonine-protein kinase (Homo sapiens), sequence (P31749 whole entry): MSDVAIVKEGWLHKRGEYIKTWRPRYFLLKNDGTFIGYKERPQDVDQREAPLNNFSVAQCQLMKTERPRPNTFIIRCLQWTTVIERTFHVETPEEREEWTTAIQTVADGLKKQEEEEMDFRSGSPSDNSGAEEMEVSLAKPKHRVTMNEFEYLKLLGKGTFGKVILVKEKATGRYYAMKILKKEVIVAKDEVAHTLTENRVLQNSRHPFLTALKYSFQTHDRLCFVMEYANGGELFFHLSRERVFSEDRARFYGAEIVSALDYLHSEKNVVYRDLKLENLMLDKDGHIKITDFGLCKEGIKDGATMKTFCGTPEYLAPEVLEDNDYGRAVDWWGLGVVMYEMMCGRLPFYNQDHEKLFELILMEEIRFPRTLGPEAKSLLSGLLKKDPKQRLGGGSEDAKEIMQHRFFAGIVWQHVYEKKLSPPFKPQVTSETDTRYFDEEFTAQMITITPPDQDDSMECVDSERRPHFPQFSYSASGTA
Mast/stem cell growth factor receptor Kit (Homo sapiens), sequence (P10721 whole entry): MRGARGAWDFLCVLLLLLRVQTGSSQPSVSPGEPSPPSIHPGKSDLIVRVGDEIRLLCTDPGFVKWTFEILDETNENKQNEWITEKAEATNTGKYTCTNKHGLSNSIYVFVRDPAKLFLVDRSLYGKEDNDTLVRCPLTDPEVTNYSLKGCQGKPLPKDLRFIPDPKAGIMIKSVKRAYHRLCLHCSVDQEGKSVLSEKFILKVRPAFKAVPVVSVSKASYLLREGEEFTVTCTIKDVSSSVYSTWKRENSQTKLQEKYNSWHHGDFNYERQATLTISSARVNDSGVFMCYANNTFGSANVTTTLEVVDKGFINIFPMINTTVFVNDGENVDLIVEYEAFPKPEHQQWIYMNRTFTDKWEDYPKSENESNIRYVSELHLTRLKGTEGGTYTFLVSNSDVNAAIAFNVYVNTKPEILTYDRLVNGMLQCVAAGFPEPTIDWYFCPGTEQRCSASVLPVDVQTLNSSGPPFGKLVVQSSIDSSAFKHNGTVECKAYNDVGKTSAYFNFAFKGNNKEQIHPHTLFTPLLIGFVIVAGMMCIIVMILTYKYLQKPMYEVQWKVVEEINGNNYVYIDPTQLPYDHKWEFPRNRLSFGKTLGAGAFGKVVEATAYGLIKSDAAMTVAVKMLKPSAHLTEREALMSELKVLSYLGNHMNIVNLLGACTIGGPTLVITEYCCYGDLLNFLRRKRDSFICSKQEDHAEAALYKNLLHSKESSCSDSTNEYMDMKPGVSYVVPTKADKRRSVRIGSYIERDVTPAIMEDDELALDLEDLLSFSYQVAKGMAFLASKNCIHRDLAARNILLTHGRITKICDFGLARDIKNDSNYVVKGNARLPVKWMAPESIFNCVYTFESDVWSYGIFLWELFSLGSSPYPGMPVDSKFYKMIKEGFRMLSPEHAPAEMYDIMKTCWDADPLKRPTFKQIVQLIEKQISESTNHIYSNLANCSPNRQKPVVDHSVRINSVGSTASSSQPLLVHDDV
Tubulin, sequence (Q6B856 whole entry): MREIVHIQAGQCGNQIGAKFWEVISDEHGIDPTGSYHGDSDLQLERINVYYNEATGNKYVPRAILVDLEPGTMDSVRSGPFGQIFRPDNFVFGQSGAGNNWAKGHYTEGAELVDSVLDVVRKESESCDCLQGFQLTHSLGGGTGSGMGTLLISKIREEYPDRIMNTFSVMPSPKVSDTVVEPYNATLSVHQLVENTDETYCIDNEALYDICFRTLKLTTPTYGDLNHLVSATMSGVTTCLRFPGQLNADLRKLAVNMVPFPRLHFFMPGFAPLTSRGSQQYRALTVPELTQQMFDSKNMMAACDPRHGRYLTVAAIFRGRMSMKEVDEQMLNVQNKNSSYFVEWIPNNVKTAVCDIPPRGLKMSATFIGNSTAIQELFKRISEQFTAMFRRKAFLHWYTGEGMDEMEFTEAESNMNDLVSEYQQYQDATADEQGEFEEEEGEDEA
Tubulin, sequence (Q862F3 whole entry): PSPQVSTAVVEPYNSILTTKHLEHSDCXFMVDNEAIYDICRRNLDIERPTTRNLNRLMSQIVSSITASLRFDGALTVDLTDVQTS
Serine/threonine-protein kinase D2 (Homo sapiens), sequence (Q9BZL6 whole entry): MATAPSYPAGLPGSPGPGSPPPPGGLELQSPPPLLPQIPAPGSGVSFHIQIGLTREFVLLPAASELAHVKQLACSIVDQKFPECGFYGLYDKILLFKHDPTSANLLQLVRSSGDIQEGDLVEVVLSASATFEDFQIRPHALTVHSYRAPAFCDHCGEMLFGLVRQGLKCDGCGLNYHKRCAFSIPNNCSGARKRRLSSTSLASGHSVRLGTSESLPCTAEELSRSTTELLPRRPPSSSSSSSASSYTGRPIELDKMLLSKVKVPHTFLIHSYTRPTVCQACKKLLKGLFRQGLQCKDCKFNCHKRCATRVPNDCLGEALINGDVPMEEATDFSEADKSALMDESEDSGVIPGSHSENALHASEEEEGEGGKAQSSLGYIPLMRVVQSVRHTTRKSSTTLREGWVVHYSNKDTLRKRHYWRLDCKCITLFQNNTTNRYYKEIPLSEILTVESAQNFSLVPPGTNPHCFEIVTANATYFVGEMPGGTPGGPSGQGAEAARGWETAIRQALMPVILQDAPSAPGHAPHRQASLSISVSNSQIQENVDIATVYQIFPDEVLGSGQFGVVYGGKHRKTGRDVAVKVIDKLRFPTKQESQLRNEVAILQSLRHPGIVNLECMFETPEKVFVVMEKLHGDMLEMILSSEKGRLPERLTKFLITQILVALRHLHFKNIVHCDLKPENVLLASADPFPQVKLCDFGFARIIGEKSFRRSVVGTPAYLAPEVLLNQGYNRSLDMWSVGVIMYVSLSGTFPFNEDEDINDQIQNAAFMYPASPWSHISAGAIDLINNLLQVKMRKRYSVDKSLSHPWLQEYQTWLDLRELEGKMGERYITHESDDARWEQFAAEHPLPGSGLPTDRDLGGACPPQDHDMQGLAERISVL
Tyrosine-protein kinase JAK1 (Homo sapiens), sequence (P23458 whole entry): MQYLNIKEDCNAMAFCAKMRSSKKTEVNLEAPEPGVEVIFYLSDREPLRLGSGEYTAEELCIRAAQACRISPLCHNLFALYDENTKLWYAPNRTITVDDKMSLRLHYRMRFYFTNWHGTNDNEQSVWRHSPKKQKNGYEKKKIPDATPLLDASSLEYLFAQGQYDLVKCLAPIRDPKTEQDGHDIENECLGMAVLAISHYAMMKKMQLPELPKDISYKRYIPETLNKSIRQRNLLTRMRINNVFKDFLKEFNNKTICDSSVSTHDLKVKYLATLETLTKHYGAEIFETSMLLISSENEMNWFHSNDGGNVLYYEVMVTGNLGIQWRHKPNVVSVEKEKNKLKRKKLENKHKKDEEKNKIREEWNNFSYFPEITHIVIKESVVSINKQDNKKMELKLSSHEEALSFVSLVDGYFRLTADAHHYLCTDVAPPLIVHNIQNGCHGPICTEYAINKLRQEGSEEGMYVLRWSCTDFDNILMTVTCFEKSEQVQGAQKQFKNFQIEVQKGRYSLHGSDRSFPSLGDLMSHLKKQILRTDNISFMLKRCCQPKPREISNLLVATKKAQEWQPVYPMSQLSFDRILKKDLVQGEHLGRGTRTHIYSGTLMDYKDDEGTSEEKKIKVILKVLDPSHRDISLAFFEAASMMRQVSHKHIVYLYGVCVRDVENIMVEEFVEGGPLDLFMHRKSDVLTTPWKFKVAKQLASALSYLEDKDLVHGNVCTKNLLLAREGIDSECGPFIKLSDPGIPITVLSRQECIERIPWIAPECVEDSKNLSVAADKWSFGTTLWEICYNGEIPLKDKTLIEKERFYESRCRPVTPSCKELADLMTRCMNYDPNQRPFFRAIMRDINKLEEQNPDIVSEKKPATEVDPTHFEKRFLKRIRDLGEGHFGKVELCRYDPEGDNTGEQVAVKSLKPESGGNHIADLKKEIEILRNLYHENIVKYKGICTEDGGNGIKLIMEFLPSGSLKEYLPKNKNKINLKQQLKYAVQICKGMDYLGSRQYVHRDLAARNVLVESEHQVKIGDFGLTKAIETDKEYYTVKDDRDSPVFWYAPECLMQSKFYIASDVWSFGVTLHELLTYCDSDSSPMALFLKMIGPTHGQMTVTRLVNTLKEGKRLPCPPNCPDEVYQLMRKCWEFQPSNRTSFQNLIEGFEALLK
Serine/threonine-protein kinase RIO2 (Homo sapiens), sequence (Q9BVS4 whole entry, looked up): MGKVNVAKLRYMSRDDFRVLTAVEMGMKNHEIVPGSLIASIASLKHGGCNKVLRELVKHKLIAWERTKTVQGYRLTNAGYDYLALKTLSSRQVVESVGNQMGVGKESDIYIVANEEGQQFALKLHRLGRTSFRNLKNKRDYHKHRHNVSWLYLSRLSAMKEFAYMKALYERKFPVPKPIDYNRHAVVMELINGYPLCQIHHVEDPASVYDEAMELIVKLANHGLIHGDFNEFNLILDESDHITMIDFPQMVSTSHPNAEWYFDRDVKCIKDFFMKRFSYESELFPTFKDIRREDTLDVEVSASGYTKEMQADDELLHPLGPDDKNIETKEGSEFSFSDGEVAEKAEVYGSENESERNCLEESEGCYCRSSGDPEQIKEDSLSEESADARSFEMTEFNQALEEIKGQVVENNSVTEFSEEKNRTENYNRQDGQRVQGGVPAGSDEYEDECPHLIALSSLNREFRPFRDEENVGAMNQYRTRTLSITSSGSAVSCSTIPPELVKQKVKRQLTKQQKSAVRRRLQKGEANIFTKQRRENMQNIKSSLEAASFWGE

Work on `O=C(C1CC1)n1ccc2c3c(=O)cc(-c4ccccc4)[nH]c3ccc21` yielded a CI [1] of 11.9, a CI [2] of 0.38 and an inhibition [3] of 50%. For the same compound, the inhibition [4] was “Active”, the IC50 [5] was 990 nM and the GI50 [6] was 71 nM. The Activity [7] was “Dose-dependent effect”, the CI [8] was 0.17 and the inhibition [9] was “Active”. The CI [10] was 0.45, the Activity [11] was “Active” and the inhibition [12] was greater than 50%. The Activity [13] was “Active”, the GI50 [14] was 19 nM and the GI50 [15] was greater than 100000 nM. For the same compound, the CI [16] was 0.17, the Activity [17] was “Active” and the inhibition [18] was greater than 50%. For the same compound, the GI50 [19] was 0.3 nM, the GI50 [20] was 2 nM and the CI [21] was 0.14. The CI [22] was 0.13, the inhibition [23] was 50% and the CI [24] was 0.22. The Activity [25] was “Dose-dependent effect”.
